Drawing on ChEMBL document CHEMBL3091399, “Protease inhibitors from Microcystis aeruginosa bloom material collected from the Dalton Reservoir, Israel” (J Nat Prod, 2013), this text covers inhibition and IC50 for twelve compounds.

The target in test [1] is T1, Prothrombin (Homo sapiens, UniProt P00734). As to the kind of experiment: Inhibition of thrombin (unknown origin) using z-Gly-Pro-Arg-4MbetaNA-acetate as substrate preincubated at 45.5 uM for 20 mins before substrate addition measured after 20 mins. Put shortly: (§1)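 Thrombin stock 0.5 mg/mL in 0.2 M Tris-HCl, pH 8. Substrate stock 0.5 mg/mL in water. Test samples from 1 mg/mL DMSO stocks. Enzyme and sample are preincubated in buffer at 25 °C for 20 min. Substrate is then added and kinetics are read at 405 nm, 25 °C, for 20 min. Percent inhibition is taken against a DMSO-only control.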

Test [2] addresses T2, Trypsin (Homo sapiens, UniProt P07477+P07478+P35030). As to the kind of experiment: Inhibition of trypsin (unknown origin) using benzoyl-L-arginine-p-nitroanilide hydrochloride as substrate preincubated at 45.5 uM for 5 mins before substrate addition measured after 30 mins. The class given is protein assay. Put shortly:
(§2)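 Trypsin stock 1 mg/mL in 0.05 M Tris-HCl/100 mM NaCl/1 mM CaCl2, pH 7.5. Substrate in 1:9 DMSO/Tris buffer. Samples from 1 mg/mL DMSO stocks. Enzyme and sample are preincubated in buffer at 37 °C for 5 min. Substrate is then added and kinetics are read at 405 nm, 37 °C, for 30 min. Percent inhibition is taken against a DMSO vehicle control.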

Test [3] deals with T2, Trypsin. The experiment in a line: Inhibition of trypsin (unknown origin) using benzoyl-L-arginine-p-nitroanilide hydrochloride as substrate preincubated for 5 mins before substrate addition measured after 30 mins. The format is protein assay. Put shortly:
as §2

Test [4] addresses T1, Prothrombin. The experiment in a line: Inhibition of thrombin (unknown origin) using z-Gly-Pro-Arg-4MbetaNA-acetate as substrate preincubated for 20 mins before substrate addition measured after 20 mins. Put shortly: as §1

Each structure is given as a SMILES string. Activity calls are given as the source filed them. No cut-off for these calls is given here. *1 amine or outer side, *2 acyl side, *3 side chain or, on linkers, in order; H or OH if unused. Where a SMILES comes first, the peptide text is derived from it. Bridges are numbered along the chain shown (N, C = ends). [ ]: non-standard residue; d: D form. hTyr = N[C@@H](CCc1ccc(O)cc1)C(=O)O; NMeA = CN[C@@H](C)C(=O)O; CO = O=C([*:1])[*:2]

For `NC(=O)[C@@H]1C[C@@H]2CC[C@H](O)C[C@@H]2N1C(=O)[C@@H](Cc1ccc(O)cc1)NC(=O)[C@H](O)Cc1ccc(O)cc1`, the inhibition entry on Prothrombin [1] and at Trypsin [2] was “inactive” in each case.

For orientation: IC50 means the concentration that inhibits the measured activity by half. For the compound `CC(C)C[C@@H](NC(=O)[C@H](O)Cc1cc(Cl)c(O)c(Cl)c1)C(=O)N1[C@H](C(=O)NCCCCNC(=N)N)C[C@@H]2CC[C@@H](OS(=O)(=O)O)C[C@@H]21`, the inhibition result on Prothrombin [1] is “inactive”. Also, on Trypsin [3], the IC50 stood at 7.3 µM.

With `CC[C@H](C)[C@@H]1NC(=O)[C@H](Cc2ccccc2)N(C)C(=O)[C@H]([C@@H](C)CC)N2C(=O)[C@H](CC[C@H]2OC)NC(=O)[C@H](CCCNC(=N)N)NC(=O)[C@@H](NC(=O)[C@@H](COS(=O)(=O)O)OS(=O)(=O)O)[C@@H](C)OC1=O`, the inhibition entry on Trypsin [3] is “Active”.

`CC[C@H](C)[C@@H]1NC(=O)[C@H](NC(=O)N[C@@H](CCCNC(=N)N)C(=O)O)CCCCNC(=O)[C@H](Cc2ccccc2)NC(=O)[C@H](C)N(C)C(=O)[C@H](CCc2ccc(O)cc2)NC1=O` ({Arg-CO}-[dK]I[hTyr][NMeA]F; lactam 1-C): the inhibition entry on Prothrombin [1] and at Trypsin [2] was “inactive” throughout.

Regarding `CC(C)C[C@@H](NC(=O)[C@H](O)Cc1ccc(O)c(Cl)c1)C(=O)N1[C@H](C(=O)NCCCCNC(=N)N)C[C@@H]2CC[C@@H](OS(=O)(=O)O)C[C@@H]21`, at Prothrombin [1], the inhibition entry was “inactive”. The IC50 at Trypsin [3] was determined as 9.5 µM.

Consider `N=C(N)NCCCCNC(=O)[C@@H]1C[C@@H]2CC[C@@H](O)C[C@@H]2N1C(=O)[C@H](Cc1ccccc1)NC(=O)[C@H](O)Cc1ccc(O)c(Cl)c1`, for which the inhibition entry at Prothrombin [1] is “inactive”. The compound also returned a half-maximal inhibitory concentration (IC50) at Trypsin [3] of 19 µM.

In the case of `CC[C@H](C)[C@@H]1NC(=O)[C@H](Cc2ccccc2)N(C)C(=O)[C@H]([C@@H](C)CC)N2C(=O)[C@H](CC[C@H]2O)NC(=O)[C@H](CCCNC(=N)N)NC(=O)[C@@H](NC(=O)[C@@H](COS(=O)(=O)O)OS(=O)(=O)O)[C@@H](C)OC1=O`, the inhibition result on Trypsin [3] was “Active”.

As to `N=C(N)NCCCCNC(=O)[C@@H]1C[C@@H]2CC[C@@H](O)C[C@@H]2N1C(=O)[C@H](Cc1ccccc1)NC(=O)[C@@H](O)Cc1ccc(O)c(Cl)c1`, the results for the IC50 at Prothrombin [4] and against Trypsin [3] were 15.5 µM and 30.8 µM, respectively.

Take `CC[C@H](C)[C@@H]1NC(=O)[C@H](Cc2ccccc2)N(C)C(=O)[C@H]([C@@H](C)CC)N2C(=O)[C@H](CC[C@H]2OC)NC(=O)[C@H](CCCNC(=N)N)NC(=O)[C@@H](NC(=O)[C@H](O)COS(=O)(=O)O)[C@@H](C)OC1=O`: the inhibition entry at Trypsin [3] was “Active”.

As to `NC(=O)[C@@H]1C[C@@H]2CC[C@H](O)C[C@@H]2N1C(=O)[C@@H](Cc1ccccc1)NC(=O)[C@H](O)Cc1ccc(O)cc1`, the inhibition result on Prothrombin [1] and on Trypsin [2] was “inactive” throughout.

Turning to `C=C(C)C(O)CC/C(C)=C/CN(CCCC(C(=O)[O-])[N+](C)(C)C)C(=N)N` (stereo not given), the inhibition entry on Prothrombin [1] and at Trypsin [2] was “inactive” each time.

Consider `CC[C@H](C)[C@@H]1NC(=O)[C@H](Cc2ccccc2)N(C)C(=O)[C@H]([C@@H](C)CC)N2C(=O)[C@H](CC[C@H]2O)NC(=O)[C@H](CCCNC(=N)N)NC(=O)[C@@H](NC(=O)[C@H](O)COS(=O)(=O)O)[C@@H](C)OC1=O`, for which the inhibition result on Trypsin [3] was “Active”.
